# Bioassay records deposited in PubChem by several laboratories.
# Runt-CBFb FRET: blocks binding of human RUNX1 Runt domain to CBFb; Q01196+Q13951; Cerulean-Runt/Venus-CBFb FRET ratio 530/480, 1 h; inhibition, % at 20 µM; 220,000 compounds, 0.46% hits; AID 1496;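 active = inhibition over about 50% at 20 µM in the single-dose screen, limit read from the data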
# Target sequence (Q01196 whole entry, looked up, the tested form may be a part): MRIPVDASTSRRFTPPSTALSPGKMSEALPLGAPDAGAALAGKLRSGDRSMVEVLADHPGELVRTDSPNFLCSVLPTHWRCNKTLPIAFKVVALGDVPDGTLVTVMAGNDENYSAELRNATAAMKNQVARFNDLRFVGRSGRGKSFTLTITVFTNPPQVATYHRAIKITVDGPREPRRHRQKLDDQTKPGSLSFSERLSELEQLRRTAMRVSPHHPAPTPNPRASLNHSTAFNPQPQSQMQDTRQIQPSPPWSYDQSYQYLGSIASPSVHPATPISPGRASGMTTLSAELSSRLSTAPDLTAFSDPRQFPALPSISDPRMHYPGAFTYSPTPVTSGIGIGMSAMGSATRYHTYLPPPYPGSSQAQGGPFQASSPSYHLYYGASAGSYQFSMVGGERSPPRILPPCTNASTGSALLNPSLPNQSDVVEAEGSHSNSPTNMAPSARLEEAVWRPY
# Target sequence (Q13951 whole entry, looked up, the tested form may be a part): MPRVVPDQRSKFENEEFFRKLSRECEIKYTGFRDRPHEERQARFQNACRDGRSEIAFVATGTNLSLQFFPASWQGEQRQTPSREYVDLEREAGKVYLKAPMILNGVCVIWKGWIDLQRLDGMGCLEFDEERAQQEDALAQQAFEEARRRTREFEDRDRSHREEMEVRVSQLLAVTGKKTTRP
#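 Assay system: Cerulean-tagged RUNX1 Runt domain (FRET donor) fusion protein / Amount: 100 nM each of Venus-CBFb and Cerulean-Runt domain / Medium: Tris buffer pH 7.5 with salts and BSA / Also added: Venus-CBFb 100 nM / Schedule: 1 h complex formation plus 1 h compound treatment, room temperature / Signal: FRET fluorescence / Read-out: loss of energy transfer signal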
# Runt-SMMHC FRET: blocks binding of human RUNX1 Runt domain to CBFb-SMMHC. Cerulean-Runt/Venus-CBFb-SMMHC FRET ratio 530/480, 1 h. inhibition, % at 20 µM. 220,000 compounds, 0.74% hits. AID 1434;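 active = mean inhibition across duplicate retests at 20 µM reaching about 50%, limit read from the data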;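 also: inhibitors lower the FRET ratio by blocking Runt binding to CBFb-SMMHC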
# RanGTP-Imp inh: disruptors of Ran-importin-beta complex formation – biochemical, FRET, CFP-Ran, YFP-importin-beta, homogeneous, primary screen | inhibition, % (test concentration not listed) | AID 2216 | 300,000 compounds, 1.1% hits | cell-free CFP-Ran/YFP-importin-beta FRET ratio;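 active = more than half of the replicate wells show a fall in the fluorescence ratio signal beyond about 16%, limit read from the data, passing the limit was not always enough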
# TbHK1 inh: blocks Trypanosoma brucei hexokinase 1 activity; 220,000 compounds, 0.11% hits; recombinant TbHK1, G6PDH-coupled NADH A340; inhibition, % at 10 µM; AID 1430;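 active = inhibition of 50% or more in the single-dose primary screen; inactive = inhibition below 50%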
# Hck-Nef inh: inhibitors of human Hck kinase activated by Nef. P08631. Recombinant Hck-YEEI plus Nef, Z-Lyte FRET kinase assay. inhibition, % at 20 µM. 220,000 compounds, 0.68% hits. AID 463187;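 active = Hck-Nef kinase inhibition above about 50%, limit read from the data; inactive = inhibition below that limit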
# Numbers stand for hits; n = inactive; x = not tested or not shown; + = active, no number. Shown are actives, neighbours in structure and some others; about 1.9% of the full set was active somewhere.
SMILES,Runt-CBFb FRET,Runt-SMMHC FRET,RanGTP-Imp inh,TbHK1 inh,Hck-Nef inh
Cc1ccc(S(=O)(=O)NC(=O)Nc2cc(C)no2)cc1,x,x,n,x,x
O=C(O)c1ccc(C=C(c2nc3ccccc3s2)c2nc3ccccc3s2)cc1,n,n,n,n,n
COCCCNC(=S)N1CCCN(c2nc3cc(C)c(C)cc3cc2C#N)CC1,n,n,57,n,n
Clc1ccccc1-c1ncc2ccccn12,n,n,n,n,n
COc1ccccc1NC(=O)CN1CC(=O)Nc2ccccc21,n,n,n,n,n
O=C(c1ccc([N+](=O)[O-])s1)N1CCN(c2ccc(C(F)(F)F)cn2)CC1,x,x,n,x,x
CCOC(=O)Cc1csc(SCn2nnc3ccccc3c2=O)n1,n,n,n,n,n
COc1ccc(CCNC(=O)c2noc(C)c2[N+](=O)[O-])cc1OC,x,x,n,x,x
CC(=O)N1CCN(c2nc(-c3ccco3)c3c(c2C#N)CC(C)(C)SC3)CC1,n,n,16,n,n
CC1(C(=O)NNC(=O)c2ccc(=O)oc2)CC1Br (stereo not drawn),n,84,n,n,n
Oc1ccc(Br)cc1-c1ccn[nH]1,n,n,n,n,n
CCOC(=O)c1sc2nc3c(SCCC#N)cc(C(=O)c4cc(F)ccc4O)cn3c(=O)c2c1C,n,n,n,n,n
CCCCNC(=O)c1cc2c(=O)n3cccc(C)c3nc2n(Cc2ccccc2)c1=N,n,62,188,n,n
Cc1cccn2c(=O)c3cc(C(=O)NCCN4CCOCC4)c(=N)n(CCc4ccccc4)c3nc12,n,n,185.3,n,61.3
COc1cc(Nc2nc(-c3ccccc3)c3cc(C)ccc3n2)cc(OC)c1OC,n,n,n,n,n
CCCCCCc1cc2cc(C(=O)NCc3ccccc3)c(=N)oc2cc1O,n,n,146,n,n
N#C/C(=C\c1c(N2CCC(C(N)=O)CC2)nc2ccccn2c1=O)S(=O)(=O)c1ccc(Cl)cc1,n,n,n,n,n
N=C1C(=O)OCC1c1ccccc1NC(=O)CN1CCOCC1 (stereo not drawn),n,n,41.2,n,n
CC[C@H](C)[C@H](NC(=O)c1ccccc1)C(=O)NC(CC(=O)O)c1ccc(F)cc1 (stereo partly drawn),x,x,n,x,x
CSc1nc(N(CCO)CCO)c2sc3nc(-c4ccco4)c4c(c3c2n1)CCC4,n,n,n,n,77
COc1ccc(CCNCC(O)COc2ccc(OC)cc2C(C)(C)C)cc1 (stereo not drawn),x,x,n,x,x
O=C(NCc1ccccc1F)c1ccc2c(c1)OCO2,n,n,16,n,n
CN(C(=O)c1ccccc1OC1CCN(S(C)(=O)=O)CC1)C1CCOC1 (stereo not drawn),n,n,n,n,n
CCc1ccc2c(CN3CCN(Cc4ccccc4)CC3)cc(=O)oc2c1,x,x,n,x,x
CCN1CCN(Cc2c(O)ccc3c2O/C(=C\c2ccccc2)C3=O)CC1,n,88,n,n,n
SMILES,Runt-CBFb FRET,Runt-SMMHC FRET,RanGTP-Imp inh,TbHK1 inh,Hck-Nef inh
CCc1nnc(NC(=O)CSc2nnc(-c3ccccc3O)n2CC)s1,n,n,n,n,n
COc1ccc(CC(=O)Nc2nn(C)c3nc4c(C)cccc4cc23)cc1,n,72.3,n,n,n
CCSc1nc(N2CCOCC2)c2c(c1C#N)CC(C)(C)N(C)C2,95,91,n,n,n
CCS(=O)(=O)Nc1ccc(-c2nc3cccnc3s2)cc1,n,74.5,n,n,+
CN1C(C(=O)N2CCc3ccccc3C2)=CC(c2ccc(F)cc2)=NS1(=O)=O,x,x,n,x,x
CCN(CC)c1ccc2cc(-c3nc4ccccc4n3C)c(=O)oc2c1,n,61,126,n,n
CC[C@H](C)/C=C(C)/C=C/C1=CC2=CC(=O)[C@]3(C)OC(=O)[C@@H](C(C)=O)[C@@H]3C2=CO1,n,85,55,n,n
CCC(CC)C(=O)N=C1SC2CS(=O)(=O)CC2N1CCc1ccc(OC)cc1 (stereo not drawn),n,n,n,n,n
COC(=O)c1ccccc1NC(=O)NC1CCN(Cc2ccccc2)CC1,90.9,n,n,n,n
COc1cc(C2c3sc(=O)[nH]c3SC3C4CCC(C4)C23)ccc1O (stereo not drawn),n,n,n,n,n
CN(C)CCCNc1c2c(nc3cc(-c4cccc(F)c4)nn13)CCC2,n,n,27,n,n
CN(C)c1nc(-c2ccccc2)c2cc(Cl)ccc2n1,x,x,21,x,x
O=C(O)/C=C/c1cn(-c2ccccc2)nc1-c1cc2ccccc2o1,n,n,n,n,n
CC1(C)CC(=O)c2cnc3c(C#N)cnn3c2C1,n,n,115,n,n
N=c1c(C(=O)NCCc2ccccc2)cc2c(=O)n3ccccc3nc2n1CC1CCCO1 (stereo not drawn),x,x,179,x,x
CCN1C(=O)c2cccc3c(S(=O)(=O)NCc4ccccn4)ccc1c23,n,n,23,n,n
Cc1ccc(NN2C(=O)C=C(c3ccc(Cl)cc3)C2=O)cc1,n,n,n,n,n
O=C(O)COc1ccccc1C(Nc1cccnc1)c1cc(Cl)c2cccnc2c1O (stereo not drawn),n,n,n,n,n
CCC/C=N/Nc1nnc(Cc2ccc(OC)c(OC)c2)c(=O)[nH]1,x,x,n,x,x
N#Cc1cc2ccc(N3CCOCC3)cc2cc1C#N,n,n,35,n,n
CCOc1ccc(C2C(C#N)=C(N)SC(N)=C2C#N)cc1OCC,n,n,33,x,x
Cc1cccn2c(=O)c3cc(C(=O)NC4CCCC4)c(=N)n(Cc4ccc(F)cc4)c3nc12,x,x,178,x,x
CCCCC(=O)Nc1nn(CC(C)C)c2nc3ccccc3cc12,n,n,29,n,n
O=C(COc1ccccc1Cl)NC(=S)Nc1ccccc1N1CCCC1,x,x,n,x,x
CC1CCCCN1CCCNc1ccc(C(CC(N)=O)NC(=O)Cc2cccc3ccccc23)cc1[N+](=O)[O-] (stereo not drawn),x,x,30,x,x
Cc1ncc(CO)c(/C=N/NC(=O)c2cc3c(s2)CCCC3)c1O,n,92,50,n,n
Cc1ccc(/C=C2\Oc3c(ccc(O)c3CN3CCN(C)CC3)C2=O)cc1,n,90,22,n,n
COc1ccc(C2N(C(=O)N(C)C)CCN2S(=O)(=O)c2ccc(OC)cc2)cc1 (stereo not drawn),x,x,n,x,x
Nc1c(C(=O)NCCN2CCOCC2)c2nc3ccccc3nc2n1CCc1ccccc1,73.7,n,85.1,n,n
